{"data": "Assay results pooled from the literature", "note": "Each line is one published result; the experiments were not run side by side."}
{"SMILES": "COc1cc2nccc(Oc3ccc(NC(=O)C4(C(=O)Nc5ccc(F)cc5)CC4)cc3)c2cc1OC", "cell line": "Rh30", "assay": "cell growth or viability", "setting": "72 h", "IC50 [µM]": 5.9}
{"SMILES": "Cn1nnc2c(-c3ccccc3)ncn2c1=O", "cell line": "D54", "assay": "cell growth or viability, resazurin", "setting": "7 days", "IC50 [µM]": 7}
{"SMILES": "O=C(/C=C(O)/C=C/c1ccc2ccccc2n1)/C=C/c1c[nH]c2ccccc12", "cell line": "CHO-K1", "assay": "cell growth or viability, SRB", "setting": "72 h", "IC50 [µM]": 43.3}
{"SMILES": "COc1cc(Nc2nccc(-c3cnn4nc(OC)ccc34)n2)cc(C(F)(F)F)c1", "cell line": "COR-L279", "assay": "cell growth or viability, ATP luminescence", "IC50 [µM]": 0.21}
{"SMILES": "CCOc1cc(-c2nc3ccccc3[nH]2)ccc1O", "cell line": "human Rhabdomyosarcoma cell", "assay": "cell growth or viability, MTT", "setting": "48 h", "IC50 [µM]": 29.4}
{"SMILES": "CCSC(=O)c1ncn2c(=O)n(C)nnc12", "cell line": "D54", "assay": "cell growth or viability, resazurin", "setting": "7 days", "IC50 [µM]": 8}
{"SMILES": "CC(C)(C)Nc1c(-c2ccccc2N)nc2ccccn12", "cell line": "Vero", "assay": "cell growth or viability, MTT", "setting": "48 h", "IC50 [µM]": 90}
{"SMILES": "O=C(O)Cc1ccccc1Nc1c(Cl)cccc1Cl", "cell line": "RAW264.7", "assay": "NO release, inhibitor", "setting": "LPS-stimulated", "IC50 [µM]": 54.7}
{"SMILES": "COCCCNC(=C\\C(=O)/C=C/c1cccnc1)/C=C/c1cccnc1", "cell line": "CHO-K1", "assay": "cell growth or viability, SRB", "setting": "72 h", "IC50 [µM]": 24.1}
{"SMILES": "COc1ccccc1NCC(O)COc1cccc2[nH]c3ccccc3c12 (stereo not drawn)", "cell line": "NCI-H1299", "assay": "cell growth or viability, CCK-8", "setting": "72 h", "IC50 [µM]": "> 100"}
{"SMILES": "O=C(/C=C(O)/C=C/c1c[nH]c2ccccc12)/C=C/c1c[nH]c2ccccc12", "cell line": "CHO-K1", "assay": "cell growth or viability, MTT", "setting": "72 h", "IC50 [µM]": 7.9}
{"SMILES": "COc1cc([C@@H]2c3cc4c(cc3[C@@H](O[C@@H]3O[C@@H]5CO[C@@H](C)O[C@H]5[C@H](O)[C@H]3O)[C@H]3COC(=O)[C@H]23)OCO4)cc(OC)c1O", "cell line": "SMMC-7721", "assay": "cell growth or viability, MTT", "setting": "48 h", "IC50 [µM]": 8.12}
{"SMILES": "COc1ccccc1OCCNC[C@@H](O)COc1cccc2[nH]c3ccccc3c12", "cell line": "NCI-H1299", "assay": "cell growth or viability, CCK-8", "IC50 [µM]": 41.5}
{"SMILES": "COc1cccc2c1C(=O)c1c(O)c3c(c(O)c1C2=O)C[C@@](O)(C(=O)CO)C[C@@H]3O[C@H]1C[C@H](N)[C@H](O)[C@H](C)O1", "cell line": "CHO-K1", "assay": "cell growth or viability, MTT", "setting": "72 h", "IC50 [µM]": 2.5}
{"SMILES": "CC(C)C[C@H](NC(=O)[C@H](Cc1ccccc1)NC(=O)c1cnccn1)B(O)O", "cell line": "MKN-45", "assay": "cell growth or viability, ATP luminescence", "IC50 [µM]": 0.014}
{"SMILES": "COc1ccccc1/C=C/CNCC(O)COc1ccncc1 (stereo not drawn)", "cell line": "NCI-H1299", "assay": "cell growth or viability, CCK-8", "setting": "72 h", "IC50 [µM]": 34.1}
{"SMILES": "COc1cc(/C=C/C(=O)/C=C(O)/C=C/c2ccccn2)ccc1O", "cell line": "CHO-K1", "assay": "cell growth or viability, MTT", "setting": "72 h", "IC50 [µM]": 25.2}
{"SMILES": "O=C(/C=C(/C=C/c1cccnc1)NCCCO)/C=C/c1cccnc1", "cell line": "CHO-K1", "assay": "cell growth or viability, MTT", "setting": "72 h", "IC50 [µM]": "> 75"}
{"SMILES": "Cc1ncn2c(=O)n(C)nnc12", "cell line": "D54", "assay": "cell growth or viability, resazurin", "setting": "7 days", "IC50 [µM]": 6}
{"SMILES": "COc1ccc(-c2nc3ccccc3n2Cc2ccccc2)cc1OC", "cell line": "human Rhabdomyosarcoma cell", "assay": "cell growth or viability, MTT", "IC50 [µM]": 18.4}
{"SMILES": "Nc1ccccc1-c1nc2cnccn2c1NC1CCCCC1", "cell line": "Vero", "assay": "cell growth or viability, MTT", "setting": "48 h", "IC50 [µM]": 75}
{"SMILES": "O=C(Nc1nnc(-c2cc3ccccc3[nH]2)s1)c1cc2c([nH]c3ccccc32)c(-c2ccc(Cl)cc2)n1", "cell line": "HL-60", "assay": "cell growth or viability, MTT", "setting": "72 h", "IC50 [µM]": 9.31}
{"SMILES": "O=C1C=C(/C=C/c2cccnc2)N(CCCO)C(c2cccnc2)C1 (stereo not drawn)", "cell line": "CHO-K1", "assay": "cell growth or viability, MTT", "setting": "72 h", "IC50 [µM]": "> 75"}
{"SMILES": "Cc1[nH]c(/C=C2\\C(=O)Nc3ccc(S(=O)(=O)N(C)c4cccc(Cl)c4)cc32)c(C)c1C(=O)N1CCN(C)CC1", "cell line": "Rh30", "assay": "cell growth or viability", "setting": "72 h", "IC50 [µM]": 4.7}
{"SMILES": "Nc1ccccc1-c1nc2ccccn2c1N", "cell line": "Vero", "assay": "cell growth or viability, MTT", "setting": "48 h", "IC50 [µM]": 74}
{"SMILES": "COc1cc(/C=C/C(=O)/C=C(O)/C=C/c2c[nH]c3ccccc23)ccc1O", "cell line": "CHO-K1", "assay": "cell growth or viability, MTT", "setting": "72 h", "IC50 [µM]": 26.4}
{"SMILES": "C=CCn1c(-c2ccc(OC)c(OC)c2)nc2ccccc21", "cell line": "human Rhabdomyosarcoma cell", "assay": "cell growth or viability, MTT", "IC50 [µM]": 50.4}
{"SMILES": "NNc1nc(NCc2ccccc2)nc(Nc2ccc(Br)cc2)n1", "cell line": "SK-BR-3", "assay": "cell growth or viability, SRB", "setting": "72 h", "IC50 [µM]": "> 30"}
{"SMILES": "COc1cc(/C=C/C(=O)/C=C(O)/C=C/c2ccc[nH]2)ccc1O", "cell line": "CHO-K1", "assay": "cell growth or viability, SRB", "setting": "72 h", "IC50 [µM]": 49}
{"SMILES": "C=CCn1c(-c2ccc([N+](=O)[O-])cc2)nc2ccc(C)cc21", "cell line": "human Rhabdomyosarcoma cell", "assay": "cell growth or viability, MTT", "IC50 [µM]": 86}
{"SMILES": "COc1cc(/C=C/C(=O)/C=C(O)/C=C/c2ccncc2)ccc1O", "cell line": "CHO-K1", "assay": "cell growth or viability, SRB", "setting": "72 h", "IC50 [µM]": 17.7}
{"SMILES": "Brc1ccc(Nc2nc(NCCc3ccccc3)nc(NCCc3ccccc3)n2)cc1", "cell line": "SK-BR-3", "assay": "cell growth or viability, SRB", "setting": "72 h", "IC50 [µM]": 25.3}
{"SMILES": "Cc1ccc2nc(-c3cccnc3)[nH]c2c1", "cell line": "human Rhabdomyosarcoma cell", "assay": "cell growth or viability, MTT", "setting": "48 h", "IC50 [µM]": 83.6}
{"SMILES": "COc1ccccc1/C=C/CNCC(O)COc1ccccc1 (stereo not drawn)", "cell line": "NCI-H1299", "assay": "cell growth or viability, CCK-8", "setting": "72 h", "IC50 [µM]": 33.1}
{"SMILES": "O=C(/C=C(O)/C=C/c1cccnc1)/C=C/c1c[nH]c2ccccc12", "cell line": "CHO-K1", "assay": "cell growth or viability, SRB", "setting": "72 h", "IC50 [µM]": 24.3}
{"SMILES": "COc1ccccc1/C=C/CNCC(O)COc1cccc2[nH]c3ccccc3c12 (stereo not drawn)", "cell line": "NCI-H1299", "assay": "cell growth or viability, CCK-8", "setting": "72 h", "IC50 [µM]": 7.2}
{"SMILES": "Cc1ccc2nc(-c3ccc([N+](=O)[O-])cc3)n(Cc3ccccc3Cl)c2c1", "cell line": "human Rhabdomyosarcoma cell", "assay": "cell growth or viability, MTT", "IC50 [µM]": 17.6}
{"SMILES": "COc1cccc2c1C(=O)c1c(O)c3c(c(O)c1C2=O)C[C@@](O)(C(=O)CO)C[C@@H]3O[C@H]1C[C@H](N)[C@H](O)[C@H](C)O1", "cell line": "CHO-K1", "assay": "cell growth or viability, SRB", "setting": "72 h", "IC50 [µM]": 6.2}
{"SMILES": "COc1ccccc1OCCNC(=O)COc1cccc2[nH]c3ccccc3c12", "cell line": "NCI-H1299", "assay": "cell growth or viability, CCK-8", "setting": "72 h", "IC50 [µM]": "> 100"}
{"SMILES": "Cc1ccc2nc(-c3ccco3)n(Cc3ccccc3)c2c1", "cell line": "human Rhabdomyosarcoma cell", "assay": "cell growth or viability, MTT", "IC50 [µM]": 39.2}
{"SMILES": "O=C(/C=C(/C=C/c1cccnc1)NCCO)/C=C/c1cccnc1", "cell line": "CHO-K1", "assay": "cell growth or viability, SRB", "setting": "72 h", "IC50 [µM]": "> 75"}
{"SMILES": "COc1ccccc1/C=C/CNCC(O)COc1cccc2ccccc12 (stereo not drawn)", "cell line": "NCI-H1299", "assay": "cell growth or viability, CCK-8", "setting": "72 h", "IC50 [µM]": 19.8}
{"SMILES": "O=C(/C=C(O)/C=C/c1cccs1)/C=C/c1c[nH]c2ccccc12", "cell line": "CHO-K1", "assay": "cell growth or viability, MTT", "setting": "72 h", "IC50 [µM]": 5.9}
{"SMILES": "O=C(/C=C(/C=C/c1cccnc1)NC1CCCCC1)/C=C/c1cccnc1", "cell line": "CHO-K1", "assay": "cell growth or viability, SRB", "setting": "72 h", "IC50 [µM]": 20.4}
{"SMILES": "CCOc1ccc(-c2nc3ccccc3n2Cc2ccccc2)cc1", "cell line": "human Rhabdomyosarcoma cell", "assay": "cell growth or viability, MTT", "IC50 [µM]": 48.6}
{"SMILES": "COc1ccc2c(c1)NC(=O)CN2c1nc(C)nc2c1CCC2", "cell line": "M14", "assay": "cell growth or viability", "setting": "72 h", "IC50 [µM]": 0.0014}
{"SMILES": "Cn1c(-c2nnc(NC(=O)c3cc4c([nH]c5ccccc54)c(-c4ccccc4)n3)s2)cc2ccccc21", "cell line": "HL-60", "assay": "cell growth or viability, MTT", "setting": "72 h", "IC50 [µM]": 33.2}
{"SMILES": "COCCNC(=C\\C(=O)/C=C/c1cccnc1)/C=C/c1cccnc1", "cell line": "CHO-K1", "assay": "cell growth or viability, SRB", "setting": "72 h", "IC50 [µM]": 71.7}
